ChEMBL document CHEMBL2424551, “Synthesis, in vitro evaluation and molecular modelling of naphthalimide analogue as anticancer agents” (2013)
The source made the active and inactive calls. The calls are words filed in the database; no cut-off is given here.

System: DNA
Experiment: Binding affinity to calf thymus DNA assessed as DNA intercalation at 50 uM by fluorescence spectrophotometry
Format: nucleic-acid assay
Conditions: Bos taurus
In short: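 Fluorescence titration: increasing ct-DNA added to compound in phosphate buffer (pH 7.0); decrease in emission band at 500 nm monitored; binding constant derived from titration data by Benesi–Hildebrand method.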

For `CN(C)CCN1C(=O)c2cccc3cc(N)cc(c23)C1=O`, the Activity was “Active”.
